Columns and labels:
Mus musculus [1] = species on record: Mus musculus; assay: Effective dose for 25% reduction in plasma glucose-lowering activity of KKAy mice; format: functional
Outline: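 KKAy mice (9–13 weeks old), five per group, allocated by blood glucose after 3 d on powdered CE-2 chow. Compounds given as dietary admix at three levels chosen from first screening, 4 d ad libitum. Orbital-vein plasma glucose assayed enzymatically. Dose in mg/kg/d computed from food intake and body weight; ED25 derived by linear regression.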

[2] = Plasma glucose-lowering activity at a dosage of 0.001% in the diet in KKAy mice; format: functional, Mus musculus
Outline: (§1)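 KKAy mice (9–13 weeks old), five per group, grouped by blood glucose after 3 d on powdered CE-2 chow. Dietary admixture at 0.001, 0.005 or 0.01% for 4 d, food and water ad libitum. Orbital-vein plasma glucose measured enzymatically and expressed as maximum percent reduction versus control; Dunnett's test.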

[3] = Plasma glucose-lowering activity at a dosage of 0.005% in the diet in KKA(y) mice.; format: functional, Mus musculus; outline: as §1
[4] = Plasma lipid-lowering activity at a dosage of 0.001% in the diet in KKAy mice; format: functional, Mus musculus
Outline: (§2)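 KKAy mice (9–13 weeks old), five per group, on powdered CE-2 diet containing compound at 0.001, 0.005 or 0.01% for 4 d. Plasma triglyceride from orbital-vein blood measured enzymatically and reported as maximum percent reduction from control; Dunnett's test; less than 10% reduction flagged.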

[5] = Plasma lipid-lowering activity at a dosage of 0.005% in the diet in KKA(y) mice.; format: functional, Mus musculus; outline: as §2
RXR alpha/PPAR gamma = target: T1, RXR alpha/PPAR gamma (Homo sapiens, UniProt P19793+P37231); assay: Transcriptional activation in COS cells expressing PPAR gamma and RXR alpha
T1 sequence (P37231 whole entry): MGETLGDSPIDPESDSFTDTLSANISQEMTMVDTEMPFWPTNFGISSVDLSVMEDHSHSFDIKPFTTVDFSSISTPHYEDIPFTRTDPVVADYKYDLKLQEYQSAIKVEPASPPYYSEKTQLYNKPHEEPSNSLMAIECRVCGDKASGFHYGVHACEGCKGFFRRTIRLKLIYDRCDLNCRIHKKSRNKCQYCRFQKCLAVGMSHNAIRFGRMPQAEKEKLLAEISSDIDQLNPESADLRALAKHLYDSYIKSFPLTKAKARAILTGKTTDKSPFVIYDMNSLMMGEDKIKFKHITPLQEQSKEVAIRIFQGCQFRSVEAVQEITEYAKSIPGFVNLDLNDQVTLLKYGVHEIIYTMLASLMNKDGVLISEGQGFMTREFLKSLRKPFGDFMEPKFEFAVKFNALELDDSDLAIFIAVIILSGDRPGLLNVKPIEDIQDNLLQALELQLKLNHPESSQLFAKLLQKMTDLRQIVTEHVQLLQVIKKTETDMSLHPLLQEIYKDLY
T1 sequence (P19793 whole entry): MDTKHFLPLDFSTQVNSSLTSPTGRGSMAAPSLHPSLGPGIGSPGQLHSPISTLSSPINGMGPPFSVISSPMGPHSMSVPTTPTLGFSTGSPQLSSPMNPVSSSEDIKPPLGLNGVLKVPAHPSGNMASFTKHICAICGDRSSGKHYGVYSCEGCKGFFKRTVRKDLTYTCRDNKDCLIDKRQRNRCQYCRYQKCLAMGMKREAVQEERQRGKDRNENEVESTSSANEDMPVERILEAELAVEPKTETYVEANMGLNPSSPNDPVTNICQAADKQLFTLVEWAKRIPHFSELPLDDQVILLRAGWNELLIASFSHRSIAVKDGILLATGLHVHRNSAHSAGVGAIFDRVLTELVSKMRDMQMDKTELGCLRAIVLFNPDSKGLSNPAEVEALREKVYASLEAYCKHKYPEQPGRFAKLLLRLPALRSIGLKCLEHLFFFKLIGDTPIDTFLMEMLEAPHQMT

Rattus norvegicus [6] = species on record: Rattus norvegicus; assay: Effective dose for 25% reduction in plasma glucose-lowering activity in Wistar fatty rats; format: functional
Outline: (§3)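 Wistar fatty rats (10–15 weeks old), five per group, allocated by plasma glucose and triglyceride. Oral dosing by stomach tube once daily for 6 d at three doses, suspended in 0.5% methyl cellulose; CE-2 pellets and water ad libitum. Tail-vein plasma glucose measured; ED25 taken from the three-dose response by linear regression.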

Rattus norvegicus [7] = species on record: Rattus norvegicus; assay: Effective dose for 25% reduction in glucose-lowering activity in Wistar fatty rats; format: functional; outline: as §3
Mus musculus [8] = species on record: Mus musculus; assay: Effective dose for 25% reduction in plasma lipid-lowering activity in KKAy mice; format: functional
Outline: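 Male/female not stated; KKAy mice, 9–13 weeks old, fed powdered CE-2 chow 3 d, grouped (five per group) by blood glucose. Compounds given as dietary admixture at three levels (0.01, 0.005 or 0.001% in diet) for 4 d. Orbital-vein plasma triglyceride measured enzymatically as % reduction vs control; dose (mg/kg/d) from food intake and body weight; ED25 by linear regression.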

[9] = Plasma lipid-lowering activity at a dosage of 0.01% in the diet in KKAy mice; format: functional, Mus musculus; outline: as §2
[10] = Rattus norvegicus, Plasma, read-out: ED25

## Cc1oc(-c2ccccc2)nc1COc1ccc(CCC2OC(=O)NC2=O)cc1 (centres undefined)
Mus musculus [1]
  ED25: 1.31 mg/kg/day
[2]
  Activity: 28
[3]
  Activity: 63
[4]
  Activity: 13
[5]
  Activity: 60

## COc1cc(CCCC2OC(=O)NC2=O)ccc1OCc1nc(-c2ccco2)oc1C (stereo in doubt; (+)-64)
RXR alpha/PPAR gamma
  EC50: 8.87 nM
Rattus norvegicus [6]
  ED25: 0.05 mg/kg/day
[2]
  Activity: 45
[4]
  Activity: 32

## COc1cc(CCCC2OC(=O)NC2=O)ccc1OCc1nc(-c2ccccc2)oc1C (centres undefined)
[2]
  Activity: 48
[3]
  Activity: 61
[5]
  Activity: 75

## Cc1oc(-c2ccccc2)nc1COc1ccc(CCCCC2OC(=O)NC2=O)cc1 (centres undefined)
[3]
  Activity: 43
[5]
  Activity: 51

## Cc1sc(-c2ccccc2)nc1COc1ccc(CCCC2OC(=O)NC2=O)cc1 (single isomer, unassigned; (-))
RXR alpha/PPAR gamma
  EC50: > 1000 nM
Rattus norvegicus [7]
  ED25: 3 mg/kg/day

## Cc1oc(-c2cccc3ccccc23)nc1COc1ccc(CCCC2OC(=O)NC2=O)cc1 (centres undefined)
[3]
  Activity: 23

## Cc1oc(-c2ccccc2)nc1COc1ccc(CCCCCC2OC(=O)NC2=O)cc1 (centres undefined)
[3]
  Activity: 45
[5]
  Activity: 59

## Cc1oc(-c2ccccc2)nc1COc1ccc(CCCC2OC(=O)NC2=O)cn1 (centres undefined)
RXR alpha/PPAR gamma
  EC50: 16.5 nM
Rattus norvegicus [6]; [10]
  ED25: 0.048 mg/kg/day
[2]
  Activity: 53
[3]
  Activity: 54
[4]
  Activity: 69
[5]
  Activity: 82

## Cc1oc(-c2cc3ccccc3s2)nc1COc1ccc(CCCC2OC(=O)NC2=O)cc1 (centres undefined)
[2]
  Activity: 25
[3]
  Activity: 48
[4]
  Activity: 24
[5]
  Activity: 62

## Cc1oc(-c2ccccc2)nc1CCOc1ccc(CCC2SC(=O)NC2=O)cc1 (centres undefined)
[3]
  Activity: 14
[5]
  Activity: 32

## CC1(COc2ccc(CC3SC(=O)NC3=O)cc2)CCCCC1 (centres undefined) [CIGLITAZONE]
Mus musculus [8]
  ED25: 25 mg/kg/day

## Cc1oc(-c2ccccc2)nc1CCOc1ccc(CCC2OC(=O)NC2=O)cc1 (centres undefined)
Mus musculus [1]
  ED25: 4.83 mg/kg/day
[2]
  Activity: 18
[3]
  Activity: 56
[4]
  Activity: 15
[5]
  Activity: 53

## COc1cc(CCCC2OC(=O)NC2=O)ccc1OCc1nc(-c2ccco2)oc1C (single isomer, unassigned; (-))
RXR alpha/PPAR gamma
  EC50: 35.4 nM
Rattus norvegicus [6]
  ED25: 0.362 mg/kg/day
[3]
  Activity: <10
[4]
  Activity: < 10

## Cc1oc(-c2ccccc2)nc1COc1ccc(CCCCCC2SC(=O)NC2=O)cc1 (centres undefined)
[3]
  Activity: 19
[5]
  Activity: <10

## Cc1oc(-c2ccccc2)nc1COc1ccc(CCCC2SC(=O)NC2=O)cc1 (centres undefined)
[2]
  Activity: <10
[3]
  Activity: 48
[4]
  Activity: <10
[5]
  Activity: 37

## Cc1oc(-c2ccccc2)nc1CCC(=O)c1ccc(CCCC2OC(=O)NC2=O)cc1 (centres undefined)
[3]
  Activity: 32
[5]
  Activity: 17

## Cc1oc(-c2ccccc2)nc1COc1ccc(CCCC2OC(=O)NC2=O)cc1 (centres undefined)
RXR alpha/PPAR gamma
  EC50: 119 nM
Mus musculus [1]
  ED25: 0.402 mg/kg/day
Rattus norvegicus [6]; [10]
  ED25: 0.078 mg/kg/day
[2]
  Activity: 53
[3]
  Activity: 61
[4]
  Activity: 55
[5]
  Activity: 83

## COc1cc(CCCC2SC(=O)NC2=O)ccc1OCc1nc(-c2ccccc2)oc1C (centres undefined)
Mus musculus [1]
  ED25: 3.17 mg/kg/day
[2]
  Activity: 12
[3]
  Activity: 54
[4]
  Activity: 24
[5]
  Activity: 58

## Cc1oc(-c2ccccc2)nc1CCOc1ccc(/C=C/C=C2\SC(=O)NC2=O)cc1
[3]
  Activity: 13
[5]
  Activity: 13

## Cc1oc(-c2ccccc2)nc1COc1ccc(CCCCC2SC(=O)NC2=O)cc1 (centres undefined)
[3]
  Activity: 22
[5]
  Activity: 21

## Cc1oc(-c2ccccc2)nc1CCOc1ccc(CCCCC2OC(=O)NC2=O)cc1 (centres undefined)
[3]
  Activity: 27
[5]
  Activity: 27

## Cc1oc(-c2ccccc2)nc1CCCOc1ccc(CC2OC(=O)NC2=O)cc1 (centres undefined)
[3]
  Activity: 30
[5]
  Activity: 25

## Cc1oc(-c2ccc3ccccc3c2)nc1COc1ccc(CCCC2OC(=O)NC2=O)cc1 (centres undefined)
RXR alpha/PPAR gamma
  EC50: 29.3 nM
Rattus norvegicus [6]; [10]
  ED25: 0.178 mg/kg/day
[2]
  Activity: 45
[3]
  Activity: 55
[4]
  Activity: 40
[5]
  Activity: 72

## Cc1oc(-c2ccccc2)nc1COc1cccc(CCCC2OC(=O)NC2=O)c1 (centres undefined)
[3]
  Activity: 32
[9]
  Activity: 47

## Cc1oc(-c2ccccc2)nc1COc1ccc(/C=C/C=C2/OC(=O)NC2=O)cc1
[3]
  Activity: 23
[5]
  Activity: 29

## Cc1oc(-c2ccccc2)nc1CCOc1ccc(CCCC2OC(=O)NC2=O)cc1 (centres undefined)
Mus musculus [1]
  ED25: 2.91 mg/kg/day
[2]
  Activity: 11
[3]
  Activity: 49
[4]
  Activity: 26
[5]
  Activity: 41

## O=C1NC(=O)C(CCCc2ccc(OCc3coc(-c4ccccc4)n3)cc2)O1 (centres undefined)
[3]
  Activity: 44

## Cc1oc(-c2ccccc2)nc1CCOc1ccc(CCCCCC2OC(=O)NC2=O)cc1 (centres undefined)
[3]
  Activity: 23
[5]
  Activity: 17

## Cc1oc(-c2ccco2)nc1COc1ccc(CCCC2OC(=O)NC2=O)cc1 (centres undefined)
[2]
  Activity: 38
[3]
  Activity: 61
[5]
  Activity: 58

## Cc1oc(-c2cc3ccccc3o2)nc1COc1ccc(CCCC2OC(=O)NC2=O)cc1 (centres undefined)
[2]
  Activity: 27
[3]
  Activity: 47
[4]
  Activity: 12
[5]
  Activity: 71

## COc1cc(CCCC2OC(=O)NC2=O)ccc1OCc1nc(-c2ccco2)oc1C (stereo in doubt; 64)
RXR alpha/PPAR gamma
  EC50: 24.1 nM
Rattus norvegicus [6]
  ED25: 0.069 mg/kg/day
[2]
  Activity: 39
[3]
  Activity: 58
[4]
  Activity: < 10
[5]
  Activity: 74

## Cc1oc(-c2ccccc2)nc1CCCc1ccc(CCCC2OC(=O)NC2=O)cc1 (centres undefined)
[3]
  Activity: 22
[5]
  Activity: 19

## Cc1sc(-c2ccccc2)nc1COc1ccc(CCCC2OC(=O)NC2=O)cc1 (centres undefined)
RXR alpha/PPAR gamma
  EC50: 813 nM
Rattus norvegicus [6]; [10]
  ED25: 0.5 mg/kg/day
[2]
  Activity: 15
[3]
  Activity: 43
[4]
  Activity: 17
[5]
  Activity: 58

## Cc1oc(-c2ccccc2)nc1CCC(O)c1ccc(CCCC2OC(=O)NC2=O)cc1 (centres undefined)
[3]
  Activity: 23
[5]
  Activity: 22

## Cc1oc(-c2ccccc2)nc1COc1ccc(CCC2SC(=O)NC2=O)cc1 (centres undefined)
[3]
  Activity: 24
[5]
  Activity: 15

## Cc1oc(-c2ccccc2)nc1COc1ccccc1CCCC1OC(=O)NC1=O (centres undefined)
[3]
  Activity: 11
[9]
  Activity: 33
